Values joined by “and” are separate entries in the source; they are usually repeats but may differ in a detail not shown here. Identical values can stand only once. Blank lines part the entries; values can stand above or below the molecule they belong to.
Columns and labels:
[1] = test system: SS cells (homozygous sickle red blood cells); assay: Antisickling study; format: cell-based, human; settings: for inhibition of RBC sickling: hypoxia
How it was run: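 SS patient blood suspensions (20% hematocrit) were preincubated in air with 0, 1, 2 or 5 mM test compound (final DMSO <2%) at 37 °C for 1 h. They were then held under hypoxia (4% O2/96% N2) at 37 °C for 2 h. Aliquots were fixed in 2% glutaraldehyde without air exposure and scored microscopically for sickled cells. % inhibition was calculated against untreated control. Three biological replicates.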

[2] = target: Hb A (Homo sapiens, UniProt P69905); assay: Time-dependent Hb adduct formation in normal whole blood; format: in vitro ADME; settings: for Hb modification (residual Hb adduct) at 24 h: normal whole blood, 2 mM compound; for remaining activity at 2000 µM: read-out: remaining activity at 24 h
How it was run: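 Normal donor whole blood (30% hematocrit) was incubated with 2 mM test compound at 37 °C for 24 h with shaking at 140 rpm. Aliquots taken at 0.5, 1, 2, 4, 6, 8 and 24 h were mixed 1:1 with sodium cyanoborohydride/borohydride mix (50 mM stock) to fix adducts. Samples were stored at −80 °C, then analysed by cation-exchange HPLC as %Hb modified versus time. Peak was found by visual inspection and AUC0–24 by linear trapezoidal rule.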

[3] = cited from earlier work
[4] = target: Hb (Homo sapiens, UniProt P69905); assay: Incubation of VZHE004 with Hb for 3 days, UPLC-MS analysis; format: physicochemical; settings: incubated with Hb for 3 days
[5] = target: sickle Hb (Hb S) (Homo sapiens, UniProt P69905); assay: Hb adduct formation study; format: cell-based; settings: SS cells, 20% hematocrit, 2 mM compound, mean ± SD of three experiments
How it was run: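 SS cell suspensions (20% hematocrit) were incubated with test compound (final DMSO <2%) in air at 37 °C for 1 h, then under 4% O2/96% N2 at 37 °C for 2 h. Cells were PBS-washed and lysed in hypotonic buffer. Clarified hemolysate was run on weak cation-exchange HPLC, and modified Hb S was taken from elution patterns. Three biological replicates, mean ± SD.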

[6] = at all three concentrations (1, 2 and 5 mM)

SMILES: O=Cc1ccc(COc2ccc(Cl)cc2)o1 [5-CMFC, 5-((4-chlorophenoxy)methyl)-2-furan carbaldehyde]
- inhibition of RBC sickling [1, 6]: < 10%

- Hb modification (residual Hb adduct) at 24 h [2]: ~ 2% and 1.1%
- remaining activity at 2000 µM [2]: ~8%
SMILES: O=Cc1ccc(CO)o1 [5-HMF, 5-hydroxymethyl-2-furfural, reference compound]
- plasma half-life [3]: ~ 1 h

- Hb modification (residual Hb adduct) at 24 h [2]: ~ 7%
- remaining activity at 2000 µM [2]: ~29%
SMILES: O=Cc1ccc(COc2ccccc2[N+](=O)[O-])o1 [5-NMFC, 5-((2-nitrophenoxy)methyl)-2-furan carbaldehyde]
- inhibition of RBC sickling [1, 6]: < 10%

- Hb modification (residual Hb adduct) at 24 h [2]: ~ 7%
- remaining activity at 2000 µM [2]: ~29%
SMILES: O=Cc1ccc(COc2ccccc2)o1 [5-PMFC, 5-(Phenoxymethyl)-2-furan carbaldehyde]

- stability against hydrolytic cleavage of the ester (UPLC–MS) [4]: intact
SMILES: CC(=O)OCc1ccc(C=O)o1 [VZHE004, (5-Formylfuran-2-yl)methyl Acetate]

- modified Hb (%) [5]: 35.3 ± 11.6%
SMILES: COCc1ccc(C=O)o1 [VZHE005, 5-(Methoxymethyl)-2-furan Carboxadehyde]

- modified Hb (%) [5]: 50.0 ± 3.0%
SMILES: CC(C)(C)OC(=O)OCc1ccc(C=O)o1 [VZHE006, tert-Butyl((5-formylfuran-2-yl)methyl) Carbonate]
- fold antisickling potency over the other three esters and 5-HMF ([1]; 2 mM compound): roughly 3 fold
- inhibition of RBC sickling ([1]; 5 mM compound): > 95%

- modified Hb (%) [5]: 40.4 ± 3.9%
SMILES: CCOCc1ccc(C=O)o1 [VZHE011, 5-(Ethoxymethyl)-2-furan Carboxadehyde]

SMILES: COP(=O)(OC)OCc1ccc(C=O)o1 [VZHE014, (5-Formylfuran-2-yl)methyl Dimethyl Phosphate]
- inhibition of RBC sickling ([1]; 5 mM compound): 43% and ~ 40%
- modified Hb (%) [5]: 19.7 ± 6.3%

- modified Hb (%) [5]: 39.7 ± 8.2%
SMILES: CCCOCc1ccc(C=O)o1 [VZHE015, 5-(Propoxymethyl)-2-furan Carboxadehyde]

- modified Hb (%) [5]: 36.4 ± 9.7%
SMILES: CC(C)OCc1ccc(C=O)o1 [VZHE016, 5-(Isopropoxymethyl)-2-furan Carboxadehyde]
- inhibition of RBC sickling ([1]; 5 mM compound): < 10%
